Screening results as filed in PubChem BioAssay.
procasp7 counter = counter-screen: procaspase-7 (human) activation; actives 0.093% (n = 330,000); P55210; activation, % at 8.5 µM; AID 463210; recombinant procaspase-7, Ac-DEVD-pNA absorbance 405 nm; D23A/D198A/D206A triple mutant, cannot self-cleave; scale: DMSO 0, 5 µM enzyme 100;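 active = percent activation above the screen-wide mean plus 3 SD, cut at about 25% in these data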
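System: Uncleavable procaspase-7 mutant enzyme; Amount: 2 µM procaspase-7 mutant as dispensed; Schedule: 1 h compound preincubation, 2 h substrate cleavage, 25 °C; Measured by: 405 nm absorbance of p-nitroaniline; Evaluation: percent activation from buffer-corrected 0–120 min absorbance change; Control set: low DMSO alone, high DMSO plus 5 µM PC-7.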
Hep lipid drop = hepatic lipid droplet formation modulation; AML12 mouse hepatocytes, oleate lipid droplets, BODIPY imaging; inhibition, % at 6.5 µM; actives 0.4% (n = 240,000); AID 1656;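 active = lipid droplet intensity inhibited by at least 50%, with more than 500 cells counted; inconclusive = wells with under 300 cells, treated as cytotoxic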
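Material – mouse AML12 hepatocyte cell line, fixed after treatment · Compound dosing – one dose, 6.5 µM compound · Times – compound with oleate, overnight · Measured by – Image-based BODIPY and DAPI two-channel analysis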
Rce1 inh = inhibitors of yeast Ras-converting enzyme; Q03530; yeast membranes, quenched prenylated peptide cleavage fluorescence; calls only; actives 0.27% (n = 290,000); AID 2563;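 active = fall in fluorescence gain of 50% or more versus controls, with final raw signal at or below 3038400; inconclusive = same 50% fall but final raw signal above 3038400; inactive = fall in fluorescence gain under 50%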
proCasp3 act = activates human procaspase-3; AID 463141; actives 0.11% (n = 330,000); recombinant procaspase-3 D3A, Ac-DEVD-pNA absorbance 405 nm; P42574; activation, % at 8.5 µM;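 active = activation above the mean of all tested compounds plus 3 SD, cut at about 21% in these data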
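Assay system: Autoprocessing-dead procaspase-3 D3A mutant enzyme; also added: Ac-DEVD-pNA; doses: one concentration, 8.5 µM nominal, 0.8% DMSO; times: 1 h compound preincubation, 2 h substrate hydrolysis at 25 °C; technique: 405 nm absorbance of p-nitroaniline, reads at 0 and 120 min; measure: % activation between DMSO and enzyme-spiked controls; repeats: single replicate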
p-CIP stab down = lowers stability of the mouse p/CIP coactivator protein; Q05BA5; F442A p/CIP-EGFP cells, EGFP fluorescence, 16 h; decrease of EGFP signal, % at 10 µM; actives 0.01% (n = 290,000); AID 1984;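 active = EGFP signal decrease of at least 30% at 10 µM or well 3 SD below plate mean, unless failing retest; inactive = the rest, including hits failing retest or dose response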
Target sequence (Q05BA5 1-1403): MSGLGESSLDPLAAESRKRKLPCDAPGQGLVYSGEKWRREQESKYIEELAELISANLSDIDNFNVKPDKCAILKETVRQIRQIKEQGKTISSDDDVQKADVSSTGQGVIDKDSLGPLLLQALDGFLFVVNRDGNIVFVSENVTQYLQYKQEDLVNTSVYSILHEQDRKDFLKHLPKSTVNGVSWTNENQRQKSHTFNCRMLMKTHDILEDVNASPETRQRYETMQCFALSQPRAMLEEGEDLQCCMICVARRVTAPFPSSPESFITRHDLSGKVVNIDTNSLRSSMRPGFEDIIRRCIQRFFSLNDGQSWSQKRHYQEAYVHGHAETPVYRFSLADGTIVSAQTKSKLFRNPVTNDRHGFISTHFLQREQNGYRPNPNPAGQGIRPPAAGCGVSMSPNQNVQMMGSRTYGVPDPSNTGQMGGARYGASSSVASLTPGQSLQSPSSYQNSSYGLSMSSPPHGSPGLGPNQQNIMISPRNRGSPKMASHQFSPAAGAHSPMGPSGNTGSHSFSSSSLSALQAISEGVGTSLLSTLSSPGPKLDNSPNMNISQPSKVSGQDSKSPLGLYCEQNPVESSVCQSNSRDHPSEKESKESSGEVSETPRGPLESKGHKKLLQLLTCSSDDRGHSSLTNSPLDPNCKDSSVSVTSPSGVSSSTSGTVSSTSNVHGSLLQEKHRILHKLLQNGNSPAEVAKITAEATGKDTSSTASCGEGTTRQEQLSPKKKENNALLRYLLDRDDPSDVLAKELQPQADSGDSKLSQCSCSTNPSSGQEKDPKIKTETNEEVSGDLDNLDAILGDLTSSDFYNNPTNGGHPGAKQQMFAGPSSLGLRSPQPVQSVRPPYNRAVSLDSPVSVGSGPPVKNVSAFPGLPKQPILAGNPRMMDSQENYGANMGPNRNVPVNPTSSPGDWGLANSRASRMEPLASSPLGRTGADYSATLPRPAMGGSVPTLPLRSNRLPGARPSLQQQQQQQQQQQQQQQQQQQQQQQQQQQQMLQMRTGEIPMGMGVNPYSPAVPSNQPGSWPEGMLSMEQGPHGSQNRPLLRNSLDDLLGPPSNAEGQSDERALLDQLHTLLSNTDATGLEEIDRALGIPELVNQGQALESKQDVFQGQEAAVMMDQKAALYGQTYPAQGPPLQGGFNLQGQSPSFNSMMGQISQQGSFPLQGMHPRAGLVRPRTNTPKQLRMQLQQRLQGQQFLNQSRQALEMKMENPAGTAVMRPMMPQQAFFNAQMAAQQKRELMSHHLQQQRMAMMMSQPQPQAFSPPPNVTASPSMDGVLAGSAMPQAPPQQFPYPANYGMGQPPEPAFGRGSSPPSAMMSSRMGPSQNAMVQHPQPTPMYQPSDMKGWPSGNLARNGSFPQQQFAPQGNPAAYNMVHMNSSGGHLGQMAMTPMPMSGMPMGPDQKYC
GAA850 FXN act = increases GAA850 frataxin promoter reporter activity | HEK293 lucGAA850 FXN promoter luciferase reporter, 24 h; percent of 10 µM SAHA response | activation, % at 6 µM | actives 0.56% (n = 360,000) | AID 540364;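 active = activation above the average of all compounds screened plus 3 SD, cutoff fixed separately per campaign, cut at about 7.5% in these data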
GAA30 FXN cntr = GAA30 FXN promoter activation counter-screen; actives 66% (n = 1,900); activation, % at 6 µM; HEK293 lucGAA30 FXN promoter luciferase, 24 h; DMSO = 0%, 5 µM ipriflavone = 100%; shares compounds with GAA850 FXN act; AID 588350;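 active = mean activation above the mean of solvent-only control wells plus 3 SD, cut at about 22% in these data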;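 note: counterscreen of GAA850 promoter hits where activity marks nonselective or luminescence artifacts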
FXN GAA850 conf = GAA850 FXN promoter activation confirmation | shares compounds with GAA850 FXN act | HEK293 lucGAA850 FXN promoter luciferase reporter, 24 h; 100% = activation by SAHA | activation, % at 6 µM | actives 86% (n = 1,900) | AID 588351;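 active = mean activation above a set limit taken from the primary screen, cut at about 8% in these data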
Numbers stand for hits; 0 = inactive; ? = inconclusive; - = no result given. This is a sample that favours compounds with a hit; in the whole collection about 1.2% have one here.

SMILES	procasp7 counter	Hep lipid drop	Rce1 inh	proCasp3 act	p-CIP stab down	GAA850 FXN act	GAA30 FXN cntr	FXN GAA850 conf
O=C(O)c1ccc(N/N=C/c2ccc(-c3ccccc3)cc2)cc1	-	0	0	-	0	8.7	88	31
Cc1c(Cl)ccc2sc(NC(=O)c3ccco3)nc12	0	0	0	0	0	7.7	105	38
CCOC(=O)N1CCN(C(=O)c2ccc(CS(=O)(=O)c3ccc(OC)cc3)o2)CC1	0	0	0	0	0	14	0	0
CC(C)CCOP(=O)(c1ccc(N(C)C)cc1)C(Nc1ccccc1)c1ccc(N(C)C)cc1 (centres undefined)	0	0	0	0	0	0	-	-
O=c1c(Cl)c(NCCCO)cnn1-c1nc2ccccc2[nH]1	0	-	0	0	0	29.3	61.1	54.5
Cc1ccc2nc(-c3ccc4c(c3)NC(=O)CO4)cn2c1	0	0	0	0	0	8.5	98	30
Cc1ccc(CNC(=O)COc2ccc(C)nc2[N+](=O)[O-])cc1	0	0	0	0	0	0	-	-
COc1ccc2c(c1)CC/C(=C/c1ccccn1)C2=O	0	0	0	0	0	0	-	-
CNC(=O)c1ccc2cc(OC)c(OC)cc2c1	-	-	-	-	-	0	-	-
CCS(=O)(=O)Nc1cc(-c2nc3cccnc3s2)ccc1C	0	0	0	0	0	7.9	117	34
O=C(COc1ccc(Cl)cc1[N+](=O)[O-])NC1CCCCC1	0	0	0	0	0	8.1	85	29
COCCn1c(N)c(N(Cc2ccccc2)C(=O)COc2ccc(F)cc2Cl)c(=O)[nH]c1=O	0	-	0	0	-	0	-	-
COC(=O)[C@]1(Cc2ccccc2)N[C@H](CN(C)C(=O)Nc2ccccc2)[C@@H]2C(=O)N(Cc3ccccc3)C(=O)[C@@H]21	0	-	-	0	-	0	-	-
O=C(N=C1c2ccccc2CN1c1ccccc1)c1cccc([N+](=O)[O-])c1	0	0	0	0	0	0	-	-
COc1ccc(-c2cc(-c3cc(C)ccc3O)[nH]n2)cc1	0	0	0	0	0	13	53	46
CCOC(=O)c1nc(S(C)(=O)=O)ncc1N1CCOCC1	0	-	0	0	0	0	-	-
COC(=O)c1ccc(CSc2nc3ccccc3c(=O)n2-c2ccccc2)o1	0	0	0	0	0	15.6	0	12.4
O=C(O)c1ccc(/C=N/Nc2cccc(C(F)(F)F)c2)cc1	0	0	-	0	0	10	99	39
Cc1c(Cl)cccc1N=Cc1ccc([N+](=O)[O-])s1	0	-	0	0	0	9.2	0	0
CCC/C(=N/Nc1ccc(Cl)cc1)c1cnnc(-c2ccccc2)n1	0	-	0	0	-	-	-	-
CC1(C)C2CCC(C2)C1(C)NC(=O)CNCC1CCCCC1 (centres undefined)	0	0	0	0	0	10	30	14
Cc1ccc(S(=O)(=O)NC(=O)C2(C)CCN2C(=O)c2ccccc2CCc2ccccc2)nc1 (centres undefined)	-	-	-	-	-	0	-	-
CCOc1cc(-c2nc3ccccc3s2)ccc1O	0	0	0	0	0	9.4	99	29
Cc1ccc(S(=O)(=O)NCCC(=O)NCC(c2ccco2)N2CCCCC2)cc1C (centres undefined)	0	-	0	0	-	0	-	-
COc1ccc(Nc2nccc(-c3cccc(N)c3)n2)cc1	0	0	0	0	0	13	130	100
COc1cc(-c2nc3ccccc3s2)ccc1O	0	0	?	0	0	0	-	-
CC(C)C(N)c1csc(Nc2ccc(S(C)(=O)=O)cc2)n1 (centres undefined)	-	-	-	-	-	0	-	-
COc1ccc(C(=O)N/N=C/c2ccc(OC)c(CN3CCCc4ccccc43)c2)cc1	0	0	0	0	0	9.3	0	0
